From PubChem
FLuc inh counter = inhibits firefly luciferase, flagging false hits in luciferase inhibition screens; inhibition, % at 10 µM; ATPLite firefly luciferase biochemical luminescence, 10 min; AID 1006; hit rate 1.5% among 200,000;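 active means inhibition above about 50% when tested at 10 µM, limit read from the data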
Target sequence (P08659 whole entry, looked up): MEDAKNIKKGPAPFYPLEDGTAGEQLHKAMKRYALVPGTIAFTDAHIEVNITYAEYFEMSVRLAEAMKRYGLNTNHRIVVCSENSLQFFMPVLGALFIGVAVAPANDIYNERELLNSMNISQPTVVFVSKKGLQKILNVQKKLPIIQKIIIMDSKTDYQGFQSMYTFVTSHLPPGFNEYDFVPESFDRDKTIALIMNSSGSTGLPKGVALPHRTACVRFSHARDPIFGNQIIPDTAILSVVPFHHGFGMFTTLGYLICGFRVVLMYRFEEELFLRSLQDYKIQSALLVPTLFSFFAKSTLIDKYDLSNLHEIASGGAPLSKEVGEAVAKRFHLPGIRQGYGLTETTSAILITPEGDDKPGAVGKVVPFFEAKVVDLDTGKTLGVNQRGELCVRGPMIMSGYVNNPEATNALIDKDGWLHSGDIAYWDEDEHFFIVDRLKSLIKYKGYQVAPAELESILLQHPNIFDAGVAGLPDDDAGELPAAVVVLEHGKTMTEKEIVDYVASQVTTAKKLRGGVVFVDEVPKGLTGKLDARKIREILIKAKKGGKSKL
STAT3 blocker = reduces IL-6 driven STAT3 reporter signal; hit rate 0.89% among 190,000; inhibition, % at 5.5 µM; U3A cells, IL-6 STAT3-luciferase reporter, luminescence; host cell line lacks STAT1; AID 862;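 active means inhibition above the mean inhibition across all screened compounds plus 3 SD, cut at about 44% in these data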
FLuc act counter = affects firefly luciferase, flagging false hits in luciferase stimulation screens; P08659; ATPlite luciferase biochemical, luminescence, 10 min; 0 = ATP-free wells, 1 = DMSO control; activation factor at 10 µM; 200,000 tested, under 10 active;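 active means luciferase activation factor, scaled between plate controls, of at least 2 with compound at 10 µM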
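System: Luciferase/luciferin detection reagent, cell-free biochemical luciferase assay | Medium: PBS buffer for ATP | Dosing: Test compounds dosed from 2 mM stocks in 100% DMSO | Timing: 10 min at ambient temperature | Signal: Luminescence measurement of luciferase light output | Evaluation: Luciferase activation, seen as luminescence increase over controls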
STAT1 inh = inhibitors of IFN-gamma induced STAT1 signaling; NIH 3T3 STAT1-luciferase reporter, luminescence; inhibition, % at 5.5 µM; hit rate 0.35% among 200,000; AID 920;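 active means inhibition above a set limit, the mean inhibition across all tested compounds plus 3 SD, cut at about 34% in these data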
STAT3 activator = STAT3 signaling activation | hit rate 0.91% among 190,000 | activation (% of control), % at 5.6 µM | U3A cells, IL-6 STAT3-luciferase reporter, luminescence; 100% = signal with IL-6 EC80 alone;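 active means activation above the screen-wide mean of compound activation plus 3 SD, cut at about 130% in these data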
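Test system: Human STAT1-deficient U3A cells with stable STAT3-luciferase reporter | Also added: Interleukin-6, 33 ng/mL | Timing: Compound pre-incubation 1 h before IL-6, then 6 h stimulation at 37 °C | Technique: Luciferase reporter luminescence | Read-out: Percent of IL-6-only median luminescence | Benchmarks: IL-6-only wells as 100% reference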
STAT1 act = increases IFN-gamma driven STAT1 reporter signal. NIH 3T3 STAT1-luciferase reporter, luminescence; 100% = IFN-gamma alone, no compound. activation (% of control), % at 5.5 µM. hit rate 2.6% among 200,000. AID 932;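 active means activation above the screen-wide mean activation plus 3 SD, cut at about 130% in these data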
STAT1 activ conf = STAT1 activation, confirmation assay; AID 1262; shares compounds with STAT1 act; hit rate 97% among 1,200; activation (% of control), % at 5.7 µM; NIH 3T3 STAT1-luciferase reporter, IFN-gamma potentiation, luminescence; 100% = IFN-gamma EC80 alone, no compound;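 active means activation above a set limit carried over from the earlier primary STAT1 screen, cut at about 140% in these data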
NFkB act = activates NF-kappaB, counter-screen to STAT1 activators. hit rate 43% among 1,200. activation (% of control), % at 5.7 µM. AID 1306. shares compounds with STAT1 act. HEK293T NF-kB luciferase reporter, TNF-alpha stimulated, luminescence; 100% = TNF-alpha with vehicle only;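 active means activation above the mean of solvent-only control wells plus 3 SD, set per campaign, cut at about 130% in these data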;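 further: TNF-alpha given at a submaximal dose yielding about 80% of full reporter signal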
STAT3 act STAT1c = human STAT3 activation in STAT1 activator counter-screen | AID 1316 | activation (% of control), % at 5.7 µM | hit rate 46% among 1,200 | shares compounds with STAT1 act | U3A cells STAT3-luciferase reporter, IL-6, luminescence; cells lack STAT1; 100 = IL-6 alone, no compound effect;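 active means activation above the solvent-only control well mean plus 3 SD, set per plate batch, cut at about 110% in these data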;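 further: higher means more STAT3 reporter activation so hits are non-selective activators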
A number is an active result; . = inactive; / = not tested or not shown. Sampled rows, rich in hits. Any-hit rate of the full collection: about 4.9%.

SMILES	FLuc inh counter	STAT3 blocker	FLuc act counter	STAT1 inh	STAT3 activator	STAT1 act	STAT1 activ conf	NFkB act	STAT3 act STAT1c
CN(C)c1nc(N)nc(CSc2nc3cc(Cl)ccc3o2)n1	.	.	.	.	.	152	142	.	.
CC(=O)c1cn(CC(=O)Nc2c(C)cccc2C)c2ccccc12	.	.	.	.	.	.	/	/	/
O=C(Nc1ccccc1NC(=O)NC1CCCCC1)NC1CCCCC1	.	.	.	.	.	.	/	/	/
O=c1[nH]c(-c2ccccn2)nc2sc(-c3ccccc3)cc12	.	.	.	.	.	298	473	225	119
CCN(CCn1cccn1)Cc1ccccc1OCC(O)CN1CCc2ccccc2C1 (stereo not given)	.	.	.	.	.	.	/	/	/
CC(C)c1nnc(NC(=O)CCCC(=O)O)s1	.	.	.	.	.	.	/	/	/
N/C(=N\c1nc2ccccc2o1)NC(=O)c1ccccc1F	.	.	.	.	.	151	162	.	119
C#CCNC(=O)C1=C[C@@H](C2CCCCC2)[C@H](CCCO)[C@@H](OCC)O1	.	/	.	.	/	.	/	/	/
O=C(Nc1nc2c(s1)C(=O)CCC2)c1ccccc1	66	.	.	.	.	153	185	.	.
O=C(Nc1ccc(N2CCN(C(=O)c3ccccc3)CC2)cc1)c1ccc([N+](=O)[O-])o1	.	.	.	.	.	173	.	.	.
Cc1ccc([N+](=O)[O-])c(OCCN2CCC(Cc3ccccc3)CC2)c1	.	.	.	.	.	.	/	/	/
O=C(O)c1cccc(-c2nnn(Cc3ccccc3)n2)c1	.	.	.	.	.	.	/	/	/
CC1CN(C(=O)COC(=O)c2ccc(Cl)nc2)CC(C)O1 (stereo not given)	.	.	.	.	.	.	/	/	/
CC(=O)c1c(C)[nH]c(C(=O)COc2ccc(C#N)cc2)c1C	.	.	.	.	.	.	/	/	/
NNc1nc2c(F)cc(F)cc2s1	.	.	.	.	.	156.1	.	.	115.7
Cc1nnc(NC(=O)CCNC(=O)c2ccccc2Cl)s1	.	.	.	.	.	.	/	/	/
FC(F)(F)c1cc(-c2ccco2)nc2ncnn12	.	.	.	.	.	.	/	/	/
Cc1occc1C(=O)Nc1ccc2ccccc2c1	.	.	.	.	.	156.4	207.2	.	151.7
CCOC(=O)C1CCN(CC(=O)Nc2c(C(=O)OC)[nH]c3ccccc23)CC1	.	.	.	.	.	.	/	/	/
Oc1sc(C=Nc2ccccc2)c2ccccc12	.	.	.	.	.	166	209	141	.
O=C(COc1ncnc2c(Cl)cc(Cl)cc12)Nc1cc([N+](=O)[O-])ccc1Cl	.	.	.	.	.	.	/	/	/
CCN(C(=S)NCc1ccccc1)c1ccccc1	.	.	.	.	.	.	/	/	/
N#CC1CC(c2ccccc2)=NN1c1ccccc1[N+](=O)[O-] (stereo not given)	.	.	.	.	.	156	155	.	124
COc1ccc(-c2csc(N3C(=O)C4C5c6ccccc6C(c6ccccc65)[C@@H]4C3=O)n2)cc1 (stereo not given in full)	.	.	.	.	.	.	/	/	/
CC(=O)N1CCN(c2ccc(NC(=O)c3ccc(Br)o3)cc2Cl)CC1	.	.	.	.	.	.	/	/	/
SMILES	FLuc inh counter	STAT3 blocker	FLuc act counter	STAT1 inh	STAT3 activator	STAT1 act	STAT1 activ conf	NFkB act	STAT3 act STAT1c
Cc1ccccc1/C(N)=N/OC(=O)c1ccc(F)cc1	92.5	.	.	.	.	183.0	174.1	135.3	.
COc1cc(/C=N/OCC(=O)Nc2cc(C)cc(C)c2)ccc1OCc1ccc(Cl)cc1	.	.	.	.	.	152	183	.	113
CC1=CC2=NC(=O)/C(=C\c3cccn3CCOc3cc(C)ccc3C)C(=N)N2O1	.	.	.	.	.	.	/	/	/
COc1cccc(-c2noc(-c3cccnc3)n2)c1	.	.	.	.	.	159	188	.	121
CCOC(=O)N1CCC(n2c(SCC(=O)NCCc3ccc(S(N)(=O)=O)cc3)nc3ccccc3c2=O)CC1	.	.	.	.	.	.	/	/	/
Clc1ccccc1OCc1nc(-c2ccncc2)no1	.	.	.	.	.	161.9	184.2	.	116.5
O=C(CN1CCN(c2ccc(F)cc2)CC1)Nc1ccccc1[N+](=O)[O-]	.	.	.	.	.	.	/	/	/
Cn1c(=NC(=O)c2ccccc2[N+](=O)[O-])sc2cc(S(C)(=O)=O)ccc21	.	.	.	.	.	177	249	.	.
O=C(O)CCCC(=O)Nc1cccc(C(=O)Nc2ccccc2C(=O)O)c1	.	.	.	.	.	.	/	/	/
Cc1ccc(/C=C/C(=O)N2CCCC(C)C2)cc1 (stereo not given)	75	.	.	.	.	168	193	.	.
COc1ccc(C(=O)N2CCN(Cc3ccc4c(c3)OCO4)CC2)cc1[N+](=O)[O-]	.	.	.	.	.	.	/	/	/
Cc1cccc(Nc2n[nH]c(C)c2[N+](=O)[O-])c1	.	.	.	.	.	156.2	192.5	.	.
CN(C(=O)CSc1nc(N)c2c3c(sc2n1)CSC(C)(C)C3)c1ccccc1	.	.	.	.	.	.	/	/	/
Nc1ccc2nn(-c3ccccc3)nc2c1	60	.	.	.	.	155	203	.	.
CC(C)Cn1c(N)c(C(=O)CSc2cc(Cl)ccc2Cl)c(=O)n(C)c1=O	.	.	.	.	.	.	/	/	/
Cc1ccc(C(=O)/C=C/Nc2cccc([N+](=O)[O-])c2)o1	62	.	.	.	.	153	187	.	.
COCCN(C(=O)CC1C(=O)NCCN1CC(c1ccccc1)c1ccccc1)C(C)C (stereo not given)	.	.	.	.	.	.	/	/	/
FC(F)(F)c1cnc2c(-c3ccccc3)n[nH]c2c1	.	.	.	.	.	161.1	136.9	.	.
CS(=O)(=O)NN1C(=O)c2ccccc2NC1c1cccs1 (stereo not given)	.	.	.	.	.	.	/	/	/
CCOC(=O)/C(C#N)=C\N(C)C	.	.	.	.	.	.	/	/	/
O=C(NCCN1C(=O)S/C(=C/c2cccnc2)C1=O)C1CC(=O)N(Cc2ccccc2)C1 (stereo not given)	.	.	.	.	.	.	/	/	/
O=C(NCCc1ccc(Cl)cc1)c1cnc2n(c1=O)CCS2	.	/	.	/	/	/	/	/	/
CC(C)Oc1ccc2c(=O)c(-c3ccccc3)coc2c1	61	.	.	.	.	156	219	.	.
